These results are taken from ChEMBL document CHEMBL4765447, “Design, synthesis and biological evaluation of diamino substituted cyclobut-3-ene-1,2-dione derivatives for the treatment of drug-resistant tuberculosis” (Eur J Med Chem, 2020).

Each structure is given as a SMILES string. Converted amounts (≈) assume the structure as drawn.

The subject of experiment [1] is Mycobacterium tuberculosis. Nature of the experiment: Inhibition of ATP synthase in bedaquiline-resistant Mycobacterium tuberculosis assessed as reduction in bacterial growth incubated for 7 days by microplate alamar blue assay. Conditions: time 7.0 day. Summed up:
(§1)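 Microplate alamar blue assay. Strains grown to late log phase in 7H9 broth with 0.2% glycerol, 0.05% Tween 80 and 10% ADC, then washed, filtered (8 µm) and frozen. Twofold compound dilutions with 2×10^5 CFU per well at 37 °C. On day 7, Tween 80 and alamar blue added; after 16–24 h, fluorescence read at 530/590 nm. MIC is the lowest concentration giving ≥90% fluorescence reduction versus bacterium-only controls.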
On the technique in general: The colour change of resazurin is a common sign of viable cells or microbes.

Experiment [2] in a line: Ratio of MIC for inhibition of ATP synthase in bedaquiline-resistant Mycobacterium tuberculosis to MIC for inhibition of ATP synthase in Mycobacterium tuberculosis H37Rv. Summed up: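 Ratio of alamar-blue MIC against the bedaquiline-resistant strain to MIC against H37Rv, both measured in the 7-day microplate alamar blue assay.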
The subject of experiment [3] is Mycobacterium tuberculosis. Nature of the experiment: Inhibition of ATP synthase in multi-drug resistant Mycobacterium tuberculosis clinical isolate 13946 assessed as reduction in bacterial growth incubated for 7 days by microplate alamar blue assay. Conditions: time 7.0 day. Summed up:
as §1

Experiment [4] deals with Mycobacterium tuberculosis. Description: Inhibition of ATP synthase in multi-drug resistant Mycobacterium tuberculosis clinical isolate 14862 assessed as reduction in bacterial growth incubated for 7 days by microplate alamar blue assay. Conditions: time 7.0 day. Summed up:
as §1

Consider `COc1nc2ccc(Br)cc2cc1[C@@H](c1ccccc1)[C@@](O)(CCN(C)C)c1cccc2ccccc12`, for which, in experiment [1], the MIC=>90 came out at 2.23 µg/mL (≈ 4.02 µM). In addition, the Ratio in experiment [2] was 62.

As to `O=c1c(NCc2ccccn2)c(Nc2ccc3c(c2)CCC3)c1=O`, the MIC=>90 came out at 0.903 µg/mL (≈ 2.83 µM) in experiment [3] and 0.94 µg/mL (≈ 2.94 µM) in experiment [4].

Take `O=c1c(NCc2ccccn2)c(Nc2ccc3scnc3c2)c1=O`: the MIC=>90 turned out to be 3.53 µg/mL (≈ 10.5 µM) in experiment [3] and 3.37 µg/mL (≈ 10 µM) in experiment [4].

Regarding `O=c1c(NCc2ccccn2)c(Nc2ccc3c(c2)OCO3)c1=O`, the MIC=>90 in experiment [3] was found to be 0.47 µg/mL (≈ 1.45 µM); in experiment [4], 0.499 µg/mL (≈ 1.54 µM); in experiment [1], 3.76 µg/mL (≈ 11.6 µM). Besides, in experiment [2], the Ratio stood at 7.5.

As to `CO[C@H]1/C=C/O[C@@]2(C)Oc3c(C)c(O)c4c(O)c(c(/C=N/N5CCN(C)CC5)c(O)c4c3C2=O)NC(=O)/C(C)=C\C=C\[C@H](C)[C@H](O)[C@@H](C)[C@@H](O)[C@@H](C)[C@H](OC(C)=O)[C@@H]1C`, the MIC=>90 in experiment [3] was more than 10 µg/mL; in experiment [4] it was 9.32 µg/mL (≈ 11.3 µM).

Take `O=c1c(NCc2ccccn2)c(-c2ccc(N3CCOCC3)cc2)c1=O`: the MIC=>90 in experiment [3] was 0.107 µg/mL (≈ 0.306 µM); in experiment [4], 0.114 µg/mL (≈ 0.326 µM); in experiment [1], 3.02 µg/mL (≈ 8.63 µM). The Ratio in experiment [2] stood at 14.9.

Take `Cc1cc(Nc2c(NCc3ccccn3)c(=O)c2=O)ccc1N1CCSCC1`: the MIC=>90 in experiment [3] turned out to be 0.257 µg/mL (≈ 0.651 µM); in experiment [4], 0.207 µg/mL (≈ 0.525 µM); in experiment [1] it was 4.85 µg/mL (≈ 12.3 µM). Moreover, the Ratio in experiment [2] came out at 5.7.

For the compound `NNC(=O)c1ccncc1`, the results for the MIC=>90 in experiment [3], in experiment [4] and in experiment [1] were 2.26 µg/mL (≈ 16.5 µM), more than 10 µg/mL and 0.052 µg/mL (≈ 0.379 µM), respectively.

For `O=C1CCCc2cc(Nc3c(NCc4ccccn4)c(=O)c3=O)ccc21`, the MIC=>90 in experiment [3] is 0.488 µg/mL (≈ 1.4 µM); in experiment [4], 0.895 µg/mL (≈ 2.58 µM).
